Bioassay records deposited in PubChem by several laboratories.
UCH37 DUB inh: inhibitors of human UCH37 deubiquitinase, primary screen, biochemical, Ub-AMC cleavage, fluorescence; AID 588478, 2011; inhibition, % (no concentration beside the values); purified proteasome/UCH37; 330,000 tested, 0.33% active; Ubiquitin carboxyl-terminal hydrolase isozyme L5 (Homo sapiens), Q9Y5K5;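 active means mean inhibition over replicate wells above about 20%, limit read from the data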;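 further: 0% = compound-free wells with enzyme and 100% = wells lacking proteasome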
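Material: human UCH37 enzyme supplied as purified proteasome complex. Measure: % inhibition of Ub-AMC cleavage fluorescence. Medium: pH 7.4 Tris-HCl (50 mM) with ovalbumin, ATP-MgCl2, DTT. Times: 30 min preincubation with enzyme, 25 min cleavage at room temperature. Detection: AMC fluorescence intensity at 355/460 nm.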
NALP1 inh: NALP1 inflammasome inhibitors in reconstituted yeast, colorimetric, S. cerevisiae, triplicate retest. AID 2071, 2009. inhibition, % at 10 µM. 280,000 tested, 0.61% active. S. cerevisiae NALP1/ASC/caspase-1 growth, X-gal OD620, 72 h; in the data active means inhibition mostly above about 24%, no sharp cut-off; inactive means mostly below about 32%
ATG4B inh: ATG4B protease inhibitors, primary screen, biochemical, fluorescence, uHTS; ATG4B cleavage of LC3-PLA2, NBD-HPC fluorescence, 1 h; 340,000 tested, 0.51% active; inhibition, % at 8.33 µM; in the data active means inhibition above about 40%
Target sequence (Q9Y4P1 whole entry, looked up): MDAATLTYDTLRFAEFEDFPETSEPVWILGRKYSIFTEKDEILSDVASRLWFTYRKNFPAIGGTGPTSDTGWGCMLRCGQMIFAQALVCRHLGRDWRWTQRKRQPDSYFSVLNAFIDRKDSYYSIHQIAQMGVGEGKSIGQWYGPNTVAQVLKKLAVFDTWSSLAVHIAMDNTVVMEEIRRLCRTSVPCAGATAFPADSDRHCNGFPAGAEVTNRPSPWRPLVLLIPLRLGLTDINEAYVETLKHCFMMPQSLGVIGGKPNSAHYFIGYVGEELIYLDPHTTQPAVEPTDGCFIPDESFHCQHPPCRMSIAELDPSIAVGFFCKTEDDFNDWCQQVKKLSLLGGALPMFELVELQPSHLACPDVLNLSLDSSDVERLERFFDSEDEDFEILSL
NLRP3 yeast inh: NALP3 inflammasome inhibitors in reconstituted yeast, primary screen, luminescence, uHTS; Yeast reconstituted NLRP3/ASC/caspase-1, beta-gal luminescence, 24 h; inhibition, % at 10 µM; 330,000 tested, 0.39% active;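 active means inhibition of 50% or more; inactive means inhibition below 50%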;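 further: plate controls were induced DMSO wells for no effect and uninduced yeast grown without galactose for full effect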
ALR H2O2 inh: inhibitors of human ALR sulfhydryl oxidase, primary screen, biochemical, H2O2 detection, HRP-luminol luminescence, single point. FAD-linked sulfhydryl oxidase ALR (Homo sapiens), P55789. purified ALR, DTT oxidation. inhibition, % (concentration not given with the values). 290,000 tested, 3.8% active;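 active means mean replicate inhibition above about 79%, with every replicate also reaching it, limit read from the data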
Target sequence (P55789 whole entry, looked up): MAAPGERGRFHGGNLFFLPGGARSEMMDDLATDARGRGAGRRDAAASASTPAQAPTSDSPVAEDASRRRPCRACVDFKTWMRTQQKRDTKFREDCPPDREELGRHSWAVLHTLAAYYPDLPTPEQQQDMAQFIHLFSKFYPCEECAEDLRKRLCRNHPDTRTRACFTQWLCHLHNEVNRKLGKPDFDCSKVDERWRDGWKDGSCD
Calb FLC: C. albicans growth inhibition with fluconazole, primary screen, CaCi-2 strain, Alamar Blue fluorescence; 300,000 tested, 0.57% active; C. albicans CaCi-2 + fluconazole, 48 h; growth inhibition, % (test concentration not listed);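 active means growth inhibition above about 58% in most replicates, limit read from the data, passing the limit was not always enough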;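 further: all wells also contain fluconazole at 8 µg/ml as a sub-toxic cotreatment; 0% = median of DMSO wells and 100% = median of geldanamycin control wells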
* marks the source's active call; other numbers are inactive results; ? = inconclusive; . = no result given. Only some compounds are listed: those with a hit (about 4.8% of all), similar ones and a draw of the others.

SMILES	UCH37 DUB inh	NALP1 inh	ATG4B inh	NLRP3 yeast inh	ALR H2O2 inh	Calb FLC
COc1ccc(C=Nc2nc3ccccc3n2C)cc1OC	6.9	.	.	.	.	.
Cc1cnc(NC(=O)CSCc2c(C)noc2C)s1	-1.9	.	-3.1	10.8	-12.8	.
CCOC(=O)c1cc(NCc2cccs2)ccc1N1CCOCC1	-7.1	-2.1	5.5	15.3	98.7*	-33.1
c1ccc(COc2ccccc2CNC2CCCC2)cc1	.	15.6	2.1	14.4	3.4	-24.1
c1ccc(-c2ccccc2OCCCN2CCCCCC2)cc1	2.8	7.8	3.5	15.3	-6.7	89.6*
O=C(NCc1ccccn1)C(=O)NCC(c1ccco1)N1CCOCC1 (configuration not stated)	-2.0	-4.9	-2.1	5.3	-3.4	-1.8
COc1ccc(N2C(=O)CSC2c2ccccc2[N+](=O)[O-])cc1 (configuration not stated)	2.8	-16.6	8.2	-6.5	98.7*	-33.4
NC(=S)NN=C1CC(n2nnn(-c3cccc(Cl)c3)c2=S)C2COC1O2 (configuration not stated)	3.4	.	.	.	.	.
Cc1cc([N+](=O)[O-])ccc1-c1ccc(C2Nc3ccccc3C(=O)N2O)o1 (configuration not stated)	5.1	6.1	-16.9	8.8	10.3	101.2*
Cn1c(N)c(-c2nc3cccnc3n2C)sc1=S	-31.3	10.0	-9.5	26.4	92.1*	22.2
COc1ccc(-c2cc(C)no2)cc1S(=O)(=O)N(C)c1cccc(C)c1	2.0	22.1	-6.4	13.9	1.3	92.3*
N#Cc1c(NC(=O)c2ccc(Cn3cc(Br)cn3)o2)sc2c1CCCCC2	-6.6	5.8	-8.6	14.0	-7.2	-1.1
CN(C)Cc1c(O)ccc2occ(C(=O)c3ccc(F)cc3)c12	.	9.1	2.8	5.6	5.5	27.4
COc1ccc(CNC(=S)NN=Cc2ccncc2)cc1	34.0*	.	.	.	.	.
COc1ccc(NC(=O)COc2nc(N(C)C)nc(N(C)C)n2)cc1	1.9	27.7*	0.1	20.2	0.8	-5.0
CC(CCc1ccccc1)NC(=O)CN1CCN(Cc2ccccc2)C1=O (configuration not stated)	0.0	5.6	1.2	-3.0	-3.7	8.5
Cc1cc(=O)[nH]c(NN=Cc2ccccn2)n1	4.4	.	.	.	.	.
COC(=O)C(C)Sc1nnc(Cc2cc(=O)[nH]c(=O)[nH]2)n1-c1cc(C)ccc1C (configuration not stated)	8.8	4.5	-5.0	8.9	90.6*	14.2
S=C(NCC1CC1)NN=Cc1ccccc1Cl	7.0	.	.	.	.	.
CC(=O)Nc1ccccc1-c1nnc(SCc2ccccc2Cl)[nH]c1=O	8.4	-3.3	-4.2	2.6	98.8*	-2.4
Cc1cc(/C=C2\C(=N)N3N=CSC3=NC2=O)c(C)n1Cc1ccccc1	4.8	19.4	-3.4	19.6	88.4*	-3.1
CC(=O)c1ccc(NC(=O)NC2CCCc3ccccc32)cc1 (configuration not stated)	1.5	12.6	39.9	3.1	9.3	-6.4
CNC(=S)NN=C(C)c1ccc2c(c1)OCO2	4.3	.	.	.	.	.
CCC(C)NC(=O)CS(=O)Cc1nc(-c2ccccc2C)oc1C (configuration not stated)	0.8	3.0	-1.5	9.2	98.3*	-7.4
C=C(C)C1CC=C(C)C(=NNC(=O)CNc2ccccc2OC)C1 (configuration not stated)	1.5	.	.	.	.	.
SMILES	UCH37 DUB inh	NALP1 inh	ATG4B inh	NLRP3 yeast inh	ALR H2O2 inh	Calb FLC
CCOc1cccc(-c2c(C(=O)NN=C(C)c3ccccn3)nnn2-c2nonc2N)c1	-0.5	.	.	.	.	.
O=C1CC(Nc2ccc(N3CCOCC3)cc2)C(=O)N1c1ccccc1 (configuration not stated)	0.6	11.8	-2.2	11.1	98.9*	-0.9
COc1cc2c(=O)n(CCCN3CCOCC3)c(=S)[nH]c2c(OC)c1OC	8.3	-2.6	-3.3	4.7	94.8*	-24.0
C=C(C)C(=O)O[C@H]1CC(C)=CC(=O)C=C(C)[C@H](O)[C@@H]2OC(=O)C(=C)[C@@H]21	-4.2	.	.	.	.	.
CCC(C(=O)OCC(=O)Nc1ccc(SC(F)F)cc1)c1ccccc1 (configuration not stated)	6.9	37.4	-10.0	.	.	1.6
O=C(Nc1cc(F)cc(F)c1)c1ccc(NCCCN2CCCCCC2)c([N+](=O)[O-])c1	4.6	19.6	5.0	12.9	-4.1	98.3*
Cc1ccccc1OCc1nc2ccccc2c(=O)n1N=Cc1ccco1	-3.2	.	.	.	.	.
CC(Cc1ccccc1)=NNC(=O)CNC(=O)c1ccccc1Br	-1.6	.	.	.	.	.
O=c1c2cc(Br)ccc2nc(-c2ccc(Cl)cc2)n1O	4.4	3.6	3.5	.	.	23.8
CN(C)c1ccc(/C=N/O)cc1	.	9.9	-12.6	12.0	98.8*	-1.7
COc1ccc(C=NNC(=O)c2cccc([N+](=O)[O-])c2)cc1OS(=O)(=O)c1ccc(C)cc1	4.7	.	.	.	.	.
COc1ccc(C(=S)N2CCN(c3ccccc3Cl)CC2)cc1OC	0.0	-12.2	6.8	-9.2	-5.4	0.5
Cc1ccc2nc(N3C(=O)C(O)=C(C(=O)c4ccco4)C3c3ccc(C)o3)sc2c1 (configuration not stated)	.	-5.8	3.3	14.2	88.5*	?
Cc1cc(/C=C(\C#N)C(=O)O)c(C)n1C1CC1	20.7*	20.5	36.0	-1.3	.	1.1
Cn1cccc1CC(=O)NN=Cc1ccc(C(C)(C)C)cc1	3.8	.	.	.	.	.
CCCn1cc(SCC(=O)NCC2CCCO2)c2ccccc21 (configuration not stated)	1.7	38.4	-5.8	14.3	7.3	2.4
O=C(CCl)c1cc2c3c(c1)CC(=O)N3CCC2	.	23.3	4.2	-71.6	98.1*	1.5
Cn1ccnc1SCC(=O)Nc1ccc2c(c1)COC2=O	2.8	-4.3	1.8	19.6	99.2*	-4.3
C/C(=C1/SC(=S)N(CCC(=O)O)C1=O)c1ccc(O)cc1	4.0	-4.2	-2.9	9.3	98.2*	7.0
N=C1C(c2nc3ccccc3s2)=C(O)CN1Cc1ccco1	-6.8	28.4	-4.1	13.1	97.6*	-3.1
C/C(=N\NC(=O)c1ccccn1)c1ccc(Cl)cc1	.	-17.5	6.9	27.5	-4.6	3.0
CN(C)c1ccc(NC(=O)c2cc3c(=O)n4ccccc4nc3n2C)cc1	-63.2	.	5.0	32.1	82.1*	5.6
O=c1oc2ccccc2nc1C=C(O)/C=C\c1ccccc1	5.1	.	.	.	.	.
CCn1c(SCC(=O)N2CCCC(C)C2)nnc1-c1ccc(S(=O)(=O)N2CCN(C)CC2)cc1 (configuration not stated)	4.7	35.2*	-4.3	-13.5	-4.6	10.2
CCN(CC)CCNC(=O)CS(=O)Cc1nc(-c2ccc(Cl)cc2)oc1C (configuration not stated)	0.9	-4.5	-4.0	-15.5	99.2*	1.1
